Reference: ChEMBL document CHEMBL1649225, “Artemisone and artemiside control acute and reactivated toxoplasmosis in a murine model” (Antimicrob Agents Chemother, 2009)
The source made the active and inactive calls. No cut-off for these calls is given here.

Experiments:
HFF = test: Cytotoxicity against HFF; assay type: cell-based; conditions: human
Toxoplasma gondii [1] = test: Antiparasitic activity against Toxoplasma gondii RH infected in human foreskin fibroblasts monolayer after 72 hrs by bacterial beta-galactosidase reporter gene assay; assay type: functional, organism-based
Summary of the method: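 RH clone 2F expressing bacterial β-galactosidase, grown as tachyzoites in HFF monolayers in DMEM with 10% FBS. Compounds from DMSO stocks stored at −80°C in single-use aliquots. Tested at 0.010–1.0 μM for 72 h at 37°C. Medium then removed and β-galactosidase activity read at 570 nm.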

[2] = Partition coefficient, log P of the compound; assay type: physicochemical; conditions: octanol/water
Toxoplasma gondii [3] = test: Antiparasitic activity against Toxoplasma gondii PRU-Luc-GFP type 2 infected in CD1 mouse acute toxoplasmosis model assessed as mouse survival at 10 mg/kg, sc administered once daily for 8 days measured after 25 days post-infection; assay type: functional; conditions: PRU-Luc-GFP type 2, sc, route subcutaneous
Summary of the method: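 Female CD1 outbred mice, 8–10 weeks old, infected i.p. with 10⁶ PRU-Luc-GFP type II tachyzoites in 0.2 ml PBS. Compounds given s.c. at 10 mg/kg daily for 8 days. Survival followed for 25 days; three experiments combined, n = 3 or 4 per group.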

Toxoplasma gondii [4] = test: (§1) Antiparasitic activity against Toxoplasma gondii PRU-Luc-GFP type 2 infected in CD1 mouse acute toxoplasmosis model assessed as decrease in parasite burden at 10 mg/kg, sc administered once daily for 8 days measured after 25 days post-infection by luciferase reporter gene based assay; assay type: functional, organism-based; set-up: dose 10 mg/kg
Summary of the method: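 Female CD1 mice, 8–10 weeks old, infected i.p. with 10⁶ PRU-Luc-GFP tachyzoites. Dosed s.c. at 10 mg/kg daily for 8 days. Imaged every 2 days over 25 days under mild isoflurane anesthesia after i.p. firefly luciferin D at […]. Output in relative light units as a relative index of infection severity. Four repeats, n = 3 or 4 per group; one representative experiment shown.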

Toxoplasma gondii [5] = test: (§2) Antiparasitic activity against Toxoplasma gondii PRU-Luc-GFP type 2 infected in 400 mg/kg sulfadiazine-pretreated INFgamma-deficient C57BL/6 mouse reactivated toxoplasmosis model assessed as mouse survival at 10 mg/kg, sc at once daily for 8 days administered 2 days after sulfadiazine discontinuation; assay type: functional
Summary of the method: (§3)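 Female IFN-γ−/− mice on C57BL/6 background, 8–10 weeks old, kept specific pathogen-free. Infected orally with 20 PRU-Luc-GFP tissue cysts taken from brains of chronically infected wild-type mice. Sulfadiazine in drinking water for 3 weeks from day 2. Compounds given s.c. at 10 mg/kg daily for 8 days, starting 2 days after sulfadiazine stopped. Survival monitored; three experiments combined, n = 3–5 per group.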

Toxoplasma gondii [6] = test: as §2, with “discontinuation measured on day 18 post infection after compound withdrawal” for “discontinuation”; assay type: functional, organism-based; summary of the method: as §3
Toxoplasma gondii [7] = test: as §2, with “discontinuation measured on day 25 post infection after compound withdrawal” for “discontinuation”; assay type: functional, organism-based; summary of the method: as §3
Toxoplasma gondii [8] = test: as §1, with “parasite-induced cyst formation in mouse brain” for “parasite burden”; assay type: functional, organism-based; set-up: dose 10 mg/kg
Summary of the method: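 Female CD1 mice, 8–10 weeks old, infected i.p. with 10⁶ PRU-Luc-GFP tachyzoites and dosed s.c. at 10 mg/kg daily for 8 days. At 25 days post-infection, brains were homogenized in 1.0 ml PBS, pH 7.2. Cysts counted by bright-field or phase-contrast microscopy at ×40 in four 20-μl aliquots and total cysts per brain estimated. Three experiments combined, n = 2 per group.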

[9] = Partition coefficient, log P of the compound at pH 2; assay type: physicochemical; conditions: octanol/water

Compound | Activity (HFF) | EC50 (Toxoplasma gondii [1]) [nM] | EC90 (Toxoplasma gondii [1]) [nM] | logP [2] | survival at 10 mg/kg (Toxoplasma gondii [3]) [%] | Activity (Toxoplasma gondii [4]) | Survival (Toxoplasma gondii [5]) [%] | Activity (Toxoplasma gondii [6]) | Activity (Toxoplasma gondii [7]) | Activity (Toxoplasma gondii [8]) | logP [9]
C[C@H]1[C@H](NS(N)(=O)=O)O[C@@H]2O[C@@]3(C)CC[C@H]4[C@H](C)CC[C@@H]1[C@@]24OO3 | Non-toxic | 158 | 235 | 3.36 | – | – | – | – | – | – | –
C[C@@H]1CC[C@H]2[C@@H](C)C(c3ccc(F)cc3)O[C@@H]3O[C@@]4(C)CC[C@@H]1[C@]32OO4 (some centres not stated) | Non-toxic | 182 | 271 | 5.18 | – | – | – | – | – | – | –
C[C@H]1[C@H](N2CCN(Cc3ccccc3)CC2)O[C@@H]2O[C@@]3(C)CC[C@H]4[C@H](C)CC[C@@H]1[C@@]24OO3 | Non-toxic | 213 | 339 | 5.62 | – | – | – | – | – | – | –
C[C@H]1[C@H](N2CCN(c3ncccn3)CC2)O[C@@H]2O[C@@]3(C)CC[C@H]4[C@H](C)CC[C@@H]1[C@@]24OO3 | Non-toxic | 156 | 263 | 4.78 | – | – | – | – | – | – | –
C[C@H]1[C@H](N2CCS(=O)(=O)CC2)O[C@@H]2O[C@@]3(C)CC[C@H]4[C@H](C)CC[C@@H]1[C@@]24OO3 [ARTEMIFONE] | Non-toxic | 120 | 176 | 2.49 | 50 | Active | 60 | inactive | inactive | – | –
C[C@H]1[C@H](N2CCSCC2)O[C@@H]2O[C@@]3(C)CC[C@H]4[C@H](C)CC[C@@H]1[C@@]24OO3 [ARTEMISIDE] | Non-toxic | 108 | 167 | 4.97 | 60 | Active | 80 | inactive | inactive | Active | –
C[C@@H]1CC[C@H]2[C@@H](C)C(=O)O[C@@H]3O[C@@]4(C)CC[C@@H]1[C@]32OO4 [ARTEMISININ] | – | – | – | 2.94 | – | inactive | – | – | – | inactive | –
C[C@H]1[C@H](OC(=O)CCC(=O)O)O[C@@H]2O[C@@]3(C)CC[C@H]4[C@H](C)CC[C@@H]1[C@@]24OO3 [ARTESUNATE] | Non-toxic | 213 | 368 | – | – | – | – | – | – | – | 2.77
